Measured values gathered from unrelated publications.
Compare with care: the assays were run in different laboratories.
Read-out: cell growth or viability

O=C1Nc2ccccc2C1=Nc1ccc(Cl)cc1 gave an IC50 of 28.4 µM (L02; MTT; 48 h).
Nc1ccccc1NC(=O)c1ccc(Cn2cnc3c(Nc4ccc(Cl)cc4)ncnc32)cc1 gave an IC50 of 1.55 µM (NALM-6; MTT; 72 h).
CC1=CC(=O)C(C(C)C)=CC1=O gave an IC50 of 8.9 µM (PANC-1; SRB; 48 h).
For CC(C)c1cccc(C(C)C)c1N=C1C(=O)Nc2ccccc21, the IC50 was 31.6 µM (L02; MTT; 48 h).
For CCOc1cc2ncc(C#N)c(Nc3ccc(OCc4ccccn4)c(Cl)c3)c2cc1NC(=O)/C=C/CN(C)C, the IC50 was 0.014 µM (HCC1419; ATP luminescence).
O=C(NO)c1ccc(Cn2cnc3c(Nc4cccc([N+](=O)[O-])c4)ncnc32)cc1 has an IC50 of 1.9 µM (NALM-6; MTT; 72 h).
With COc1cccc2c1cc1c3c(cc4c(c32)OCO4)C(=O)N1C the IC50 was 50.3 µM (MOLT-3; XTT; 75 h).
The IC50 of Cc1ncsc1-c1ccc([C@H](C)NC(=O)[C@@H]2C[C@@H](O)CN2C(=O)[C@@H](NC(=O)CN2CCN(c3cc(-c4ccccc4O)nnc3N)CC2)C(C)(C)C)cc1 is reported as 0.215 µM (NCI-H1944; ATP luminescence; 7 days).
CC1=CC(=O)c2ccccc2C1=O has an IC50 of 10.3 µM (MOLT-3; XTT).
With Nc1ccccc1NC(=O)c1ccc(Cn2cnc3c(Nc4ccc(Br)cc4F)ncnc32)cc1 the IC50 was 1.54 µM (NALM-6; MTT; 72 h).
The IC50 of C(=N\Nc1cc(N/N=C/c2ccc3ccccc3n2)ncn1)/c1ccc2ccccc2n1 is reported as over 100 µM (L02; MTT; 48 h).
For O=C1C(=Nc2ccc(Cl)cc2Br)c2ccccc2N1Cc1ccc(Br)cc1, the IC50 was 7.75 µM (L02; MTT; 48 h).
COc1cccc2c1C(=O)c1c(O)c3c(c(O)c1C2=O)C[C@@](O)(C(=O)CO)C[C@@H]3O[C@H]1C[C@H](N)[C@H](O)[C@H](C)O1 gave an IC50 of 0.046 µM (MOLT-3; XTT; 75 h).
For CC(C)c1cccc(C(C)C)c1N=C1C(=O)N(Cc2ccccc2)c2ccccc21, the IC50 was 59 µM (L02; MTT; 48 h).
CC(C)(C)c1cnc(CSc2cnc(NC(=O)C3CCN(C(=O)CCCCCCCN4Cc5cc6c(cc5C4)C(=O)N(C4CCC(=O)NC4=O)C6=O)CC3)s2)o1 (stereo not drawn) has an IC50 of 0.0066 µM (REH; MTT).
With C(=N\Nc1cc(N/N=C/c2cccc3cccnc23)nc(-c2ccccc2)n1)/c1cccc2cccnc12 the IC50 was over 100 µM (L02; MTT; 48 h).
The IC50 of Cc1cc(Nc2ncnc3ccc(NC4=NC(C)(C)CO4)cc23)ccc1Oc1ccn2ncnc2c1 is reported as 0.0302 µM (HCC1419; ATP luminescence).
For Nc1nnc(-c2ccccc2O)cc1N1CC2CCC(C1)N2c1ccnc(F)c1, the IC50 was over 1 µM (NCI-H1944; ATP luminescence; 7 days).
For Cc1cccc(N=C2C(=O)N(Cc3cccc(Cl)c3)c3ccccc32)c1, the IC50 was 25.8 µM (L02; MTT; 48 h).
For CN(C)C(=O)c1cc2cnc(Nc3ccc(-c4ccc5c(=O)cc(N6CCOCC6)oc5c4)cc3)nc2n1C1CCCC1, the IC50 was 1.15 µM (Hs68; ATP luminescence; 72 h).
CC(C)c1cccc(C(C)C)c1N=C1C(=O)N(Cc2cccc(Cl)c2)c2ccccc21 has an IC50 of 72.5 µM (L02; MTT; 48 h).
With C=C[C@]1(C)C=C2CC[C@H]3C(C)(C)CCC[C@]3(C)[C@H]2CC1 the IC50 was 125 µM (MOLT-3; XTT; 75 h).
The IC50 of COc1cc(N=C2C(=O)Nc3ccccc32)cc(OC)c1 is reported as over 100 µM (L02; MTT; 48 h).
With COc1ccc(Nc2ncnc3c2ncn3Cc2ccc(C(=O)Nc3ccccc3N)cc2)cc1 the IC50 was 7.81 µM (NALM-6; MTT; 72 h).
